Results from ChEMBL document CHEMBL1765009, “Novel hydrazine molecules as tools to understand the flexibility of vascular adhesion protein-1 ligand-binding site: toward more selective inhibitors” (J Med Chem, 2011).

Tests used:
[1] = biological target: T1, Monoamine oxidase (Rattus norvegicus, UniProt P19643+P21396); assay: Inhibition of rat liver MAO-A/MAO-B after 30 mins by coupled colorimetric method
T1 sequence (P19643 whole entry): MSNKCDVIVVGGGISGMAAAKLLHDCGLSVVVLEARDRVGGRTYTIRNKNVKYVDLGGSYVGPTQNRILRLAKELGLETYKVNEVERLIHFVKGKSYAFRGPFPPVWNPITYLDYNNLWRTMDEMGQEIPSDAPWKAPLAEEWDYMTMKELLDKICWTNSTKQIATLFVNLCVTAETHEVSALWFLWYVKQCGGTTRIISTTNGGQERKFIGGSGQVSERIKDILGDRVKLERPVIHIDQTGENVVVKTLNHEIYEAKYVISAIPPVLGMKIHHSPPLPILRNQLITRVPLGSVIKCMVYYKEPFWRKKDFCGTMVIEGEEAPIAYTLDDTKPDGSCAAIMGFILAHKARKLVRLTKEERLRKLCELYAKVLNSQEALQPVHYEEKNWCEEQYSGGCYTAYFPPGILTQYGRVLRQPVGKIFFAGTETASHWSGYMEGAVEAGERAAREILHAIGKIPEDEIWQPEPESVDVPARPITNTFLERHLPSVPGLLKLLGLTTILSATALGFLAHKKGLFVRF
T1 sequence (P21396 whole entry): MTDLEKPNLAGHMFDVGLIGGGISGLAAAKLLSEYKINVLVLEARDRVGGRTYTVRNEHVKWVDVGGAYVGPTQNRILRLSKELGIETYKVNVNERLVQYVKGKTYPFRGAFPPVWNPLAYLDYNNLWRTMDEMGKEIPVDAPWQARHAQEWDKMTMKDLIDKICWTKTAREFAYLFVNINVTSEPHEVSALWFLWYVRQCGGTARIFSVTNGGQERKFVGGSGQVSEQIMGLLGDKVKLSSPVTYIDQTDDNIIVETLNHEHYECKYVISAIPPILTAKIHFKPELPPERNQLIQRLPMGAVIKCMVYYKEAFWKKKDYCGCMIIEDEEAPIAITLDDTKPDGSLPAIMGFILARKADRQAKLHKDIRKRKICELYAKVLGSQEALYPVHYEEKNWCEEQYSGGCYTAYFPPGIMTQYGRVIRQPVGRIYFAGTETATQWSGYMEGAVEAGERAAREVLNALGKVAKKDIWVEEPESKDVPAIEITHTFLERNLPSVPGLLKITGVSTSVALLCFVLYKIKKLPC
How it was run: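 Enzyme source: mitochondrial fraction from rat liver (MAO A plus MAO B), homogenized in 0.1 M phosphate pH 7.4 and isolated by differential centrifugation. Coupled HRP/4-aminoantipyrine colorimetric assay with 1 mM vanillic acid as chromogen. Inhibitor (1 nM–50 µM) was preincubated 30 min at 37 °C, then tyramine added (0.5 mM final), 1 h at 37 °C, A490 read. IC50 given as mean ± SEM of 2–4 experiments.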

[2] = Selectivity ratio, ratio of IC50 for rat liver MAO-A/MAO-B to IC50 for human recombinant VAP-1
[3] = biological target: T2, Amine oxidase [copper-containing] 3 (Homo sapiens, UniProt Q16853); assay: Inhibition of human recombinant VAP-1 expressed in CHO cells after 30 mins by coupled colorimetric method; type: cell-based
T2 sequence (Q16853 whole entry): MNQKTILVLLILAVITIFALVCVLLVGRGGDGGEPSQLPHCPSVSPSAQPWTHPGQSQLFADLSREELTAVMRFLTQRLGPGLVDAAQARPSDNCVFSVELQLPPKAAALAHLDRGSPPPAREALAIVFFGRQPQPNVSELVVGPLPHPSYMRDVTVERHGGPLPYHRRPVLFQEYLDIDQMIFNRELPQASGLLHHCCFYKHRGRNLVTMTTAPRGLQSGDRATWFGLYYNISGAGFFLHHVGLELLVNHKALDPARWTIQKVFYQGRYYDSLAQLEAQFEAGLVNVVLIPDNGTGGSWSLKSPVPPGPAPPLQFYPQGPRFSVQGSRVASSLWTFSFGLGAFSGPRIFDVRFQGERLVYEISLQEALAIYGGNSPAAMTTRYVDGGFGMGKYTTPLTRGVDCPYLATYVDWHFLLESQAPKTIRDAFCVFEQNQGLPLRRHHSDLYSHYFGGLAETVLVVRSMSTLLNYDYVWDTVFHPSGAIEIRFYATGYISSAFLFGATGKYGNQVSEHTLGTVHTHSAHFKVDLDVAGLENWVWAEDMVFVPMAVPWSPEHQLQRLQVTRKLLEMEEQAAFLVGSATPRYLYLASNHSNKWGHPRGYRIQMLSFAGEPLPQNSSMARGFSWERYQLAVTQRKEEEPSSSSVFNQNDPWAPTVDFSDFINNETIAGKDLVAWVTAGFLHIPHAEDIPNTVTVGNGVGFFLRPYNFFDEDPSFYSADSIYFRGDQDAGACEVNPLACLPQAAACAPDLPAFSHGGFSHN
How it was run: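 Enzyme source: clarified lysate of CHO cells stably transfected with full-length human VAP-1 cDNA. The lysate was made in 150 mM NaCl, 10 mM Tris pH 7.2, 1.5 mM MgCl2 and 1% NP40 at 4 °C overnight. Reaction started with 1 mM benzylamine, 1 h at 37 °C, A490 read. IC50 given as mean ± SEM of 2–4 experiments.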

Q: For CN(N)[C@H](c1ccccc1)[C@@H](O)c1ccccc1, which IC50 [1] is on record?
A: 105000 nM

Q: What about the Ratio IC50 [2] of the same compound?
A: 320

Q: And the IC50 [3]?
A: 330 nM

Q: For CN(N)[C@@H](c1ccccc1)[C@@H](O)c1ccccc1, which IC50 [1] is on record?
A: 85000 nM

Q: What about the Ratio IC50 [2] of the same compound?
A: 72

Q: What about the IC50 [3] of the same compound?
A: 1180 nM

Q: For CN(N)[C@H](c1ccccc1)[C@H](O)c1ccccc1, which IC50 [1] is on record?
A: 99000 nM

Q: And the Ratio IC50 [2]?
A: 90

Q: What about the IC50 [3] of the same compound?
A: 1060 nM

Q: What does the source list for CCCC(NN)C(O)c1ccccc1 (mixture of isomers)?
A: IC50 [1]: 11000 nM; Ratio IC50 [2]: 9; IC50 [3]: 1200 nM

Q: Which results are given for NNC[C@H](O)c1ccccc1?
A: IC50 [1]: 9900 nM; Ratio IC50 [2]: 250; IC50 [3]: 40 nM

Q: Which IC50 [1] does the source give for CN(N)[C@@H](c1ccccc1)[C@H](O)c1ccccc1 here?
A: 70000 nM

Q: What about the Ratio IC50 [2] of the same compound?
A: 250

Q: And the IC50 [3]?
A: 280 nM

Q: Which results are given for NNC[C@@H](O)c1ccccc1?
A: IC50 [1]: 9800 nM; Ratio IC50 [2]: 65; IC50 [3]: 150 nM

Q: With NN[C@@H](c1ccccc1)[C@H](O)c1ccccc1 (relative stereo) as the compound, how does the IC50 [1] read?
A: 34000 nM

Q: What about the Ratio IC50 [2] of the same compound?
A: 0.7

Q: What about the IC50 [3] of the same compound?
A: 50000 nM
